Assay outcomes (PubChem)
Plk1 PBD FP = inhibitors of human Plk1 polo box domain binding | P53350 | Plk1 PBD phosphopeptide binding, fluorescence polarization | inhibition, %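 (tested at about 20 µM)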 | 0.13% of 97,000 active; in the data active = inhibition above about 34%, passing the limit was not always enough
Target sequence (P53350 whole entry, looked up, the tested form may be a part): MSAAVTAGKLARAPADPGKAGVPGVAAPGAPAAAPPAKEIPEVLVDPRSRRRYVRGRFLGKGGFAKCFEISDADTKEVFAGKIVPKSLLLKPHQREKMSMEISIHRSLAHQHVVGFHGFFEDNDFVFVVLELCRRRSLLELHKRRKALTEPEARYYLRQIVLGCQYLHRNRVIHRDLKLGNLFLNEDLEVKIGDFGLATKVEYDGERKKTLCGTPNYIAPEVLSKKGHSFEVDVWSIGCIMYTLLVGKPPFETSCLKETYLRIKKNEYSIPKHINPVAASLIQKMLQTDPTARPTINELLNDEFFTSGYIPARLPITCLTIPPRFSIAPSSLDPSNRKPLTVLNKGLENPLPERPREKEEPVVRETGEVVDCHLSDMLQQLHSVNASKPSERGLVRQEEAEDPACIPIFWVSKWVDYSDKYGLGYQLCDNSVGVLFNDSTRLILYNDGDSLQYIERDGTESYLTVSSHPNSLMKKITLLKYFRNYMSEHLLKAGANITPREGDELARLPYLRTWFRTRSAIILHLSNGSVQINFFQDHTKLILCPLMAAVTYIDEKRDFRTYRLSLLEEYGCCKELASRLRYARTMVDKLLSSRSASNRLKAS
HIV Rev-RRE inh = inhibitors of HIV-1 Rev-RRE RNA interaction; Rev peptide-RRE RNA binding, FRET; P05866; inhibition, % at 8 µM; 0.79% of 97,000 active;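 active = inhibition above the screen-wide mean plus 3 SD, cut at about 35% in these data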
Target sequence (P05866 whole entry, looked up): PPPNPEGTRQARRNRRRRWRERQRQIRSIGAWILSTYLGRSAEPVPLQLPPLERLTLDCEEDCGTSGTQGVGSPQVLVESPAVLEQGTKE
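Probe or stimulus: fluorescein-Rev peptide as binding partner; assay system: Cy5-tagged RRE RNA duplex with fluorescein-tagged Rev peptide; timing: 5 min compound–RNA preincubation, then 15 min with peptide, 25 °C; medium: HEPES pH 7.5 buffer with KCl, MgCl2, NaCl and EDTA; signal: fluorescein-to-Cy5 FRET, 480 nm excitation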
PLK1 kinase inh = PLK1 (human) kinase inhibition; recombinant PLK1 kinase, TR-FRET peptide phosphorylation; inhibition, % at 10 µM; 0.53% of 97,000 active;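 active = inhibition of 50% or more in the single-concentration screen; inactive = inhibition below 50%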
E-sel TNF inh = TNF alpha driven E-selectin expression inhibition; HUVEC TNFa-induced E-selectin immunofluorescence, high content; 0.71% of 120,000 active; inhibition, % at 2 µM; AID 1246;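 active = inhibition above the batch mean plus 3 SD, and confirmed as a hit on visual image review, cut at about 43% in these data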
cytoskel mod = cytoskeleton assembly modification; 0.18% of 91,000 active; AID 836; inhibition, % at 2 µM; HUVEC TNFa F-actin phalloidin imaging, high content;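 active = inhibition above the batch mean plus 3 SD and confirmed as a hit by visual image inspection, cut at about 30% in these data, passing the limit was not always enough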
FAK blocker = blocks human focal adhesion kinase activity; 0.84% of 97,000 active; AID 727; inhibition, %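 (tested at 7 µM)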; Q05397; biochemical FAK kinase activity assay; in the data active = inhibition above about 19%
Hits are given with their value; i = inactive; nt = no result shown; [ ] = remark or other dose. Sampled rows, rich in hits. Any-hit rate of the full collection: about 2.2%.

SMILES	Plk1 PBD FP	HIV Rev-RRE inh	PLK1 kinase inh	E-sel TNF inh	cytoskel mod	FAK blocker
N#CC1=C(N)SC(N)=C(C#N)C1CCc1ccccc1	i	79	i	i	i	i
Cc1ccc(S(=O)(=O)c2c(N)n(Cc3ccco3)c3nc4ccccc4nc23)cc1	i	59.5	i	i	i	i
Cc1ccc(C2C(C#N)=C(N)SC(N)=C2C#N)o1	i	91.7[fluorescence artefact?]	i	i	i	i
CCOC(=O)C1CCCN(C(=O)COC(=O)c2cc(=O)c3ccccc3o2)C1 (stereo unspecified)	i	i	i	63.6	i	i
CC1=CC(C#N)(C#N)C(C#N)(C#N)C(c2ccccc2)N1 (stereo unspecified)	i	51.6	i	i	i	i
CCOC(=O)N1CCN(C(=O)C2CCN(Cc3nc(-c4ccccc4C)oc3C)CC2)CC1	i	i	68	nt	nt	i
Cc1ccc(-c2nc(NC(=O)c3nn(C)cc3[N+](=O)[O-])sc2C)cc1	i	i	i	87.0	i	i
N#CC1=C(N)SC(N)=C(C#N)C1Cc1ccccc1	i	47	i	nt	i	i
CCOC(=O)C1CCN(C(=O)CN(c2ccc(OC)cc2)S(=O)(=O)c2c(C)noc2C)CC1	i	i	i	nt	i	i
COc1ccc(-c2n[nH]c(C(F)(F)F)c2-c2cc3ccccc3o2)c(O)c1	i	i	i	42.6	nt	i
CCCN1C(=O)/C(=C/C=C2\N(CC)c3ccccc3C2(C)C)SC1=S	i	136[fluorescence artefact?]	i	i	i	i
CN(C)c1ccc(/C=C(\C#N)C(=O)Nc2nc3c(s2)CCN(Cc2ccccc2)C3)cc1	i	103.6[fluorescence artefact?]	i	i	i	i
Cc1nc(SCC(=O)Nc2ccccn2)n[nH]1	nt	nt	nt	i	nt	nt
CC1=C(C(=O)N2CCN(c3cc(C)ccc3C)CC2)C2(CCC(C)CC2)OC1=O (stereo unspecified)	nt	nt	nt	i	nt	nt
Cc1[nH]nc2c1C1(CCOCC1)C(C#N)=C(N)O2	i	i	i	nt	i	i
Cc1cccc(C)c1NC(=O)CN(C)C(=O)/C=C/c1cccs1	nt	nt	nt	93.2	nt	nt
Cc1cccc(C)c1NC(=S)NC(C)CCc1ccccc1 (stereo unspecified)	nt	nt	nt	i	nt	nt
O=C(Cc1ncc(C(F)(F)F)cc1Cl)NCCc1ccccn1	nt	nt	nt	i	nt	nt
CC(=O)Nc1ccc(Cl)c(C(N)=O)c1	i	i	i	i	i	i
CCN1C(=O)c2cccc3c(S(=O)(=O)Nc4c(C)n(C)n(-c5ccccc5)c4=O)ccc1c23	i	i	i	i	i	i
Cc1cccc(NC(NC(=O)Cc2ccccc2)C(Cl)(Cl)Cl)c1 (stereo unspecified)	nt	nt	nt	i	nt	nt
CC(C)Cc1nc2sc3c(=O)n(N)cnc3c2c2c1COC(C)(C)C2	nt	nt	nt	i	nt	nt
CC1CN(Cc2nc3c(c(=O)[nH]c(=O)n3C)n2CC(N)=O)CC(C)O1 (stereo unspecified)	i	i	51.1	nt	i	i
N#CC1=C(N)Oc2cc(N)ccc2C1c1ccc(F)cc1 (stereo unspecified)	i	i	i	i	nt	i
COc1ccc(/C(O)=C2\C(=O)C(=O)N(CCN3CCOCC3)C2c2ccccc2OC)cc1 (stereo unspecified)	nt	nt	nt	i	nt	nt
SMILES	Plk1 PBD FP	HIV Rev-RRE inh	PLK1 kinase inh	E-sel TNF inh	cytoskel mod	FAK blocker
O=C(COC(=O)COc1ccccc1)NC1CCCc2ccccc21 (stereo unspecified)	nt	nt	nt	i	nt	nt
CC(C)N(CCNC(=O)c1cn(C)c2ccc(S(=O)(=O)N(C)C)cc2c1=O)Cc1ccccc1	i	i	59	nt	nt	i
Oc1ccccc1Nc1nc(NCC2CCCO2)c2ccccc2n1 (stereo unspecified)	i	i	i	65.0	i	i
CCCCn1c2nc3ccccc3nc2c2c(=O)n(CCC)cnc21	i	i	i	i	i	i
Cc1cc(C)c(C(=O)CN2C(=O)NC3(CCCCCC3)C2=O)cc1C	nt	nt	nt	i	nt	nt
NC(=O)c1cc(N2C(=O)C=CC2=O)ccc1Cl	i	i	i	50.9	i	i
Cc1nccn1-c1ccc(C(F)(F)F)cc1NC=O	i	i	i	i	73.3	i
O=C(Nc1nc(-c2ccc(Cl)cc2)cs1)c1cccnc1	i	i	i	i	i	i
O=C(Nc1ccccc1)N(CCc1ccncc1)C1CCCCC1	i	i	i	97.7	i	i
CCc1cccc(NC(=O)c2ccc(NS(=O)(=O)c3c(C)noc3C)cc2)c1	i	i	i	i	i	i
CC(C)OC(=O)c1c2nc3ccccc3nc2n2c1[nH]c(=O)c1ccccc12	i	69	i	i	i	i
CCOC(=O)C1=C(SCC)c2cc3c(n2C1=O)CCCC3	i	i	i	i	30.4	i
O=C(O)CCC(=O)c1ccc2c(c1)OCCO2	i	i	65.6	nt	nt	i
CC1CN(C(=O)/C(C#N)=C2\N=C(NC(=O)c3ccccc3Cl)c3ccccc32)CC(C)O1 (stereo unspecified)	nt	nt	nt	92.7	nt	nt
Cc1ccc(/C([O-])=C(/C(=S)NCc2ccccc2)[n+]2cccc(CO)c2)cc1[N+](=O)[O-]	nt	nt	nt	73.4	nt	nt
CN1CCN(CCCNC(=O)c2cn(C)c3ccc(S(=O)(=O)N(C)C)cc3c2=O)CC1	i	i	i	nt	i	i
CCN(CC)c1ccc2cc(S(=O)(=O)c3ccc(Cl)cc3)c(=O)oc2c1	nt	nt	nt	i	nt	nt
CC(C)OC(=O)c1c(N)n(CCCN2CCOCC2)c2nc3ccccc3nc12	i	i	i	i	i	i
CCOC(=O)c1c(NC(=S)Nc2ccccc2)sc2c1CCN(CC)C2	i	121[fluorescence artefact?]	i	i	i	i
CN1CCCN(S(=O)(=O)c2ccc(Cl)c(Cl)c2)CC1	nt	nt	nt	99.9	nt	nt
N#CC1=C(N)Oc2cc(N)ccc2C1c1cccnc1 (stereo unspecified)	nt	nt	nt	i	nt	nt
O=C(NCc1ccccc1)c1n[nH]nc1-c1ccccc1O	nt	nt	nt	58	nt	nt
CC1CCN(CC(=O)Nc2cccc(C(=O)Nc3cccc(C(F)(F)F)c3)c2)CC1	nt	nt	nt	i	nt	nt
Cc1ccccc1OCC(=O)Nc1ccc2c(c1)COC2=O	i	i	i	i	36	i
CCS(=O)(=O)N1CCN(c2ccc([N+](=O)[O-])c(N3CCOCC3)c2)CC1	nt	nt	nt	96.9	nt	nt
SMILES	Plk1 PBD FP	HIV Rev-RRE inh	PLK1 kinase inh	E-sel TNF inh	cytoskel mod	FAK blocker
COc1cccc(=O)c2c(C)n(-c3cc(C)cc(C)c3)c(C)c12	i	i	i	67.4	i	i
CCOC(=O)N/N=C/c1cccc(Cl)c1Cl	nt	nt	nt	i	nt	nt
O=C(O)C(=O)/C(=C\c1cccc2ccccc12)c1ccc2ccccc2n1	i	88.5[fluorescence artefact?]	i	i	i	i
N#C/C(=C\c1cccc(Oc2ccccc2)c1)C(=O)N1CCOCC1	nt	nt	nt	i	nt	nt
Cc1nn(-c2ccccc2)c(C)c1C(=O)OCC(=O)N1CC(=O)Nc2ccccc21	i	i	i	i	i	i
O=C(Nc1cccn2ncnc12)c1ccccc1	i	i	i	i	i	i
O=c1[nH]cnc2scc(-c3ccccc3)c12	i	i	67.7	i	i	i
COc1ccc(NC(=O)/C(Cl)=C(/Cl)S(=O)(=O)Cc2ccc(C)cc2)cn1	i	i	i	72	i	i
O=C(CN1CCN(c2ccccc2)CC1)Nc1nccs1	i	i	i	i	i	i
COc1ccc(CCNC(=O)C2CCN(Cc3nc(-c4cccc(Cl)c4)oc3C)CC2)cc1OC	nt	nt	nt	i	nt	nt
